# Results reported in ChEMBL document CHEMBL1137338, “Effects of substitution on 9-(3-bromo-4-fluorophenyl)-5,9-dihydro-3H,4H-2,6-dioxa-4- azacyclopenta[b]naphthalene-1,8-dione, a dihydropyridine ATP-sensitive potassium channel opener” (J Med Chem, 2006).
# Target: Sulfonylurea receptor 2, Kir6.2 (Homo sapiens, UniProt O60706+Q14654)
# Experiment: Ability to open human urinary bladder Kir6.2 channel containing SUR2B in Ltk cells by FLIPR assay
# Assay type: functional, cell-based
# In short: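 Ltk- cells stably transfected with the Kir6.2/SUR2B exon 17- splice variant. Membrane potential was followed with DiBAC dye in a 96-well cell-based kinetic fluorescence (FLIPR) assay. The highest concentration tested was 10 µM. Each compound's maximal fluorescence response was expressed as % of the response to the reference opener.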
# Chain of Sulfonylurea receptor 2, Kir6.2 (Q14654 whole entry): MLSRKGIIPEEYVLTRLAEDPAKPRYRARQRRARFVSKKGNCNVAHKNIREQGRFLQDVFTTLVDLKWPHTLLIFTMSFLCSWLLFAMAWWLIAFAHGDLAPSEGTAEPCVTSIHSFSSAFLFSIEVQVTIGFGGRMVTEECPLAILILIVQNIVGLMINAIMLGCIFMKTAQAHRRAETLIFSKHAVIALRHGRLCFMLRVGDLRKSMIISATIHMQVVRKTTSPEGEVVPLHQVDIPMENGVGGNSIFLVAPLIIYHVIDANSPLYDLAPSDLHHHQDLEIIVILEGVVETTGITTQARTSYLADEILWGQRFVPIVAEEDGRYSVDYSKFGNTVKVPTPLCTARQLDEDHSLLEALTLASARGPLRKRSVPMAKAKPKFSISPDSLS
# Chain of Sulfonylurea receptor 2, Kir6.2 (O60706 whole entry): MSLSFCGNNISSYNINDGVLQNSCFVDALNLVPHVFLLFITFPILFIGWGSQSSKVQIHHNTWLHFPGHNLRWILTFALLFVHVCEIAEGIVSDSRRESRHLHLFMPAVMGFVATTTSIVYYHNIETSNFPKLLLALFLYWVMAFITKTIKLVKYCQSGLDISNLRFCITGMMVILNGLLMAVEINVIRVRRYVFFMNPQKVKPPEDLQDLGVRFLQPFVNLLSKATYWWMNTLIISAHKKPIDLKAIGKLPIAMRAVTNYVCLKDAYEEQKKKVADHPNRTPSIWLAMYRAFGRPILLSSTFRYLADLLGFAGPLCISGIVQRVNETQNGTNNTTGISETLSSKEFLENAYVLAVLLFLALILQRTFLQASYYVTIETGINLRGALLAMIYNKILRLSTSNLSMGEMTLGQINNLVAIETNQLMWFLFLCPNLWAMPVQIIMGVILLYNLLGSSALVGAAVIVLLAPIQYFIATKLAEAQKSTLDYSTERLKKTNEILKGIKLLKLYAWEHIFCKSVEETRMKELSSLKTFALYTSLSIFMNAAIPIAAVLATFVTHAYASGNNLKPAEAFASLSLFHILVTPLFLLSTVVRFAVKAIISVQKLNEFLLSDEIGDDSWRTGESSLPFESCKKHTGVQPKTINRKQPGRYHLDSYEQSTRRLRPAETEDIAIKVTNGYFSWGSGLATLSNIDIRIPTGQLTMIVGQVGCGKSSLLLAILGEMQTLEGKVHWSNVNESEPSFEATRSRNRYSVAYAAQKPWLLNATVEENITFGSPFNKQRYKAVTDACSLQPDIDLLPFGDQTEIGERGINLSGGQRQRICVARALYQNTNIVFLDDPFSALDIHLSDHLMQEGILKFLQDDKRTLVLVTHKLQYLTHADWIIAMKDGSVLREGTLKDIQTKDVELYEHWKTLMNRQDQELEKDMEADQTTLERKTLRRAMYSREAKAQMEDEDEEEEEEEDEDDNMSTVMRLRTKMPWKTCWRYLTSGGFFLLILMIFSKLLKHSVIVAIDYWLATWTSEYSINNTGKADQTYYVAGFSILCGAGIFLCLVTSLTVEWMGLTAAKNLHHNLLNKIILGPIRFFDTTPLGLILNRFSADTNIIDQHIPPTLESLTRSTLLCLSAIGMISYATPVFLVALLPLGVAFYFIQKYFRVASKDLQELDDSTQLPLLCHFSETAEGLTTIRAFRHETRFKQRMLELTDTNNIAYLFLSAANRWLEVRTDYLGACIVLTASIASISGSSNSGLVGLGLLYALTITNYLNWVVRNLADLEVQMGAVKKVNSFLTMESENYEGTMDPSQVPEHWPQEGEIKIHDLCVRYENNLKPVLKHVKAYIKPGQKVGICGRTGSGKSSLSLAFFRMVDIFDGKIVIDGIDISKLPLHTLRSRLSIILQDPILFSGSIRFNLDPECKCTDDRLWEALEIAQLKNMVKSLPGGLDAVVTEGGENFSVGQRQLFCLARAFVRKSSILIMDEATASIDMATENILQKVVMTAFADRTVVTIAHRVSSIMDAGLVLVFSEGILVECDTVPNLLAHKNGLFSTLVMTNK
row,Compound,EC50 [µM]
1,O=C1COCC2=C1C(c1ccc(F)c(Br)c1)C1=C(O)C3(CCCC3)OCC1=N2 (stereo not given),> 10
2,CC[C@H]1OCC(O)=C2C1=NC1=C(C(=O)COC1)[C@H]2c1ccc(Cl)c(Br)c1 (racemic),1.62
3,CCC[C@H]1OC(O)=C2C1=NC1=C(C(=O)COC1)[C@H]2c1ccc(F)c(Cl)c1 (racemic),0.0676
4,CCC[C@H]1OC(O)=C2C1=NC1=C(C(=O)COC1)[C@H]2c1ccc(Cl)c(Cl)c1 (racemic),0.603
5,CCC[C@H]1OC(O)=C2C1=NC1=C(C(=O)COC1)[C@H]2c1ccc(Br)c(Br)c1 (racemic),0.331
6,CCC[C@H]1OC(O)=C2C1=NC1=C(C(=O)COC1)[C@H]2c1ccc(Cl)c(Br)c1 (racemic),0.174
7,CC[C@@H]1OCC2=C(C1=O)[C@@H](c1ccc(F)c(Br)c1)C1=C(O)OCC1=N2 (racemic),> 10
8,C[C@H]1OC(O)=C2C1=NC1=C(C(=O)COC1)[C@H]2c1ccc(F)c(Br)c1 (racemic),1
9,COC[C@H]1OC(O)=C2C1=NC1=C(C(=O)COC1)[C@H]2c1ccc(F)c(Br)c1 (racemic),0.0229
10,CCC[C@H]1OC(O)=C2C1=NC1=C(C(=O)COC1)[C@H]2c1ccc(Br)c(Cl)c1 (racemic),0.427
11,CC[C@H]1OC(O)=C2C1=NC1=C(C(=O)COC1(C)C)[C@H]2c1ccc(F)c(Br)c1 (racemic),3.47
12,CC[C@@H]1OC(O)=C2C1=NC1=C(C(=O)COC1)[C@H]2c1ccc(F)c(Br)c1 (racemic),0.0355
13,CC[C@@H]1OCC(O)=C2C1=NC1=C(C(=O)COC1)[C@H]2c1ccc(F)c(Br)c1 (racemic),0.0141
14,C[C@@H]1OCC2=C(C1=O)[C@H](c1ccc(F)c(Br)c1)C1=C(O)OCC1=N2 (racemic),0.457
15,CC[C@H]1OCC(O)=C2C1=NC1=C(C(=O)COC1)[C@H]2c1ccc(Br)c(Br)c1 (racemic),0.135
16,CC(C)C[C@H]1OC(O)=C2C1=NC1=C(C(=O)COC1)[C@H]2c1ccc(F)c(Br)c1 (racemic),> 10
17,CC[C@H]1OCC(O)=C2C1=NC1=C(C(=O)COC1)[C@H]2c1ccc(F)c(I)c1 (racemic),12

row,Compound,EC50 [µM]
1,CC[C@H]1OCC(O)=C2C1=NC1=C(C(=O)COC1)[C@H]2c1ccc(Br)c(Cl)c1 (racemic),1
2,CC[C@H]1OCC(O)=C2C1=NC1=C(C(=O)COC1)[C@H]2c1ccc(F)c(Br)c1 (racemic),0.186
3,CCC[C@H]1OC(O)=C2C1=NC1=C(C(=O)COC1)[C@H]2c1ccc(F)c(I)c1 (racemic),0.0759
4,C[C@@H]1OC(O)=C2C1=NC1=C(C(=O)COC1)[C@H]2c1ccc(F)c(Br)c1 (racemic),0.0055
5,CC[C@H]1C2=C(C(=O)N1C)[C@H](c1ccc(F)c(Br)c1)C1=C(O)COCC1=N2 (relative stereo),> 10
6,CC(C)[C@H]1OC(O)=C2C1=NC1=C(C(=O)COC1)[C@H]2c1ccc(F)c(Br)c1 (relative stereo),> 10
7,CC[C@@H]1C2=C(C(=O)N1C)[C@H](c1ccc(F)c(Br)c1)C1=C(O)COCC1=N2 (relative stereo),> 10
8,C[C@@H]1OCC2=C(C1=O)[C@@H](c1ccc(F)c(Br)c1)C1=C(O)OCC1=N2 (stereo in doubt; 7a),0.174
9,C[C@@H]1OCC2=C(C1=O)[C@@H](c1ccc(F)c(Br)c1)C1=C(O)OCC1=N2 (stereo in doubt; 7b),0.513
10,C[C@@H]1OCC2=C(C1=O)[C@H](c1ccc(F)c(Br)c1)C1=C(O)OCC1=N2 (stereo in doubt; 8a),0.0724
11,C[C@@H]1OC(O)=C2C1=NC1=C(C(=O)COC1)[C@H]2c1ccc(F)c(Br)c1 (stereo in doubt; 17b),0.0513
12,CC[C@@H]1OC(O)=C2C1=NC1=C(C(=O)COC1)[C@H]2c1ccc(F)c(Br)c1 (stereo in doubt; 20a),0.00389
13,CC[C@@H]1OC(O)=C2C1=NC1=C(C(=O)COC1)[C@H]2c1ccc(F)c(Br)c1 (stereo in doubt; 20b),0.145
14,CCC[C@@H]1OC(O)=C2C1=NC1=C(C(=O)COC1)[C@H]2c1ccc(F)c(Br)c1 (stereo in doubt; 22a),0.001
15,CCC[C@H]1OC(O)=C2C1=NC1=C(C(=O)COC1)[C@H]2c1ccc(F)c(Br)c1 (stereo in doubt; 23a),3.24
16,COC[C@H]1OC(O)=C2C1=NC1=C(C(=O)COC1)[C@H]2c1ccc(F)c(Br)c1 (stereo in doubt; 25b),0.0229
17,CC[C@H]1OC(O)=C2C1=NC1=C(C(=O)C(C)(C)OC1)[C@H]2c1ccc(F)c(Br)c1 (stereo in doubt; 36a),0.437

# Further lines, results first:
row,EC50 [µM],Compound
1,1.58,CC[C@H]1OCC(O)=C2C1=NC1=C(C(=O)COC1)[C@H]2c1ccc(C)c(Br)c1 (racemic)
2,0.105,CC[C@H]1OCC(O)=C2C1=NC1=C(C(=O)COC1)[C@H]2c1ccc(Cl)c(Cl)c1 (racemic)
3,0.398,CCC[C@H]1OC(O)=C2C1=NC1=C(C(=O)COC1)[C@H]2c1ccc(C)c(Br)c1 (racemic)
4,0.00513,CCC[C@@H]1OC(O)=C2C1=NC1=C(C(=O)COC1)[C@H]2c1ccc(F)c(Br)c1 (racemic)
5,0.457,CC[C@H]1OCC(O)=C2C1=NC1=C(C(=O)COC1)[C@H]2c1ccc(F)c(Cl)c1 (racemic)
6,2.19,CCCC[C@H]1OC(O)=C2C1=NC1=C(C(=O)COC1)[C@H]2c1ccc(F)c(Br)c1 (racemic)
7,0.501,C[C@@H]1OCC2=C(C1=O)[C@@H](c1ccc(F)c(Br)c1)C1=C(O)OCC1=N2 (racemic)
8,0.282,CC[C@H]1OC(O)=C2C1=NC1=C(C(=O)C(C)(C)OC1)[C@H]2c1ccc(F)c(Br)c1 (racemic)
9,> 10,CCCCC[C@H]1OC(O)=C2C1=NC1=C(C(=O)COC1)[C@H]2c1ccc(F)c(Br)c1 (relative stereo)
10,> 10,CCCCC[C@@H]1OC(O)=C2C1=NC1=C(C(=O)COC1)[C@H]2c1ccc(F)c(Br)c1 (relative stereo)
11,0.0269,"CC1(C)OCC2=C(C1=O)C(c1ccc(F)c(Br)c1)C1=C(O)OCC1=N2 (single isomer, unassigned; (+))"
12,0.0457,O=C1COCC2=C1C(c1ccc(F)c(Br)c1)C1=C(O)OCC1=N2 (stereo in doubt; 6)
13,0.295,C[C@@H]1OCC2=C(C1=O)[C@H](c1ccc(F)c(Br)c1)C1=C(O)OCC1=N2 (stereo in doubt; 8b)
14,0.024,CC1(C)OCC2=C(C1=O)C(c1ccc(F)c(Br)c1)C1=C(O)OCC1=N2 (stereo in doubt; 9)
15,2.82,CC1(C)OCC2=C(C1=O)C(c1ccc(F)c(Br)c1)C1=C(O)OCC1=N2 (stereo in doubt; 9b)
16,0.0646,C[C@H]1OC(O)=C2C1=NC1=C(C(=O)COC1)[C@H]2c1ccc(F)c(Br)c1 (stereo in doubt; 18a)
17,0.257,C[C@H]1OC(O)=C2C1=NC1=C(C(=O)COC1)[C@H]2c1ccc(F)c(Br)c1 (stereo in doubt; 18b)
18,0.00372,CCC[C@@H]1OC(O)=C2C1=NC1=C(C(=O)COC1)[C@H]2c1ccc(F)c(Br)c1 (stereo in doubt; 22b)
19,0.479,COC[C@H]1OC(O)=C2C1=NC1=C(C(=O)COC1)[C@H]2c1ccc(F)c(Br)c1 (stereo in doubt; 25a)
20,5.13,CCCC[C@H]1OC(O)=C2C1=NC1=C(C(=O)COC1)[C@H]2c1ccc(F)c(Br)c1 (stereo in doubt; 29a)
21,2.51,CC(C)C[C@H]1OC(O)=C2C1=NC1=C(C(=O)COC1)[C@H]2c1ccc(F)c(Br)c1 (stereo in doubt; 31a)
